# Source: ChEMBL document CHEMBL4229380, “Arylureas derived from colchicine: Enhancement of colchicine oncogene downregulation activity” (Eur J Med Chem, 2018)
# Key:
# HT-29 [1] = assay: Induction of apoptosis in human HT-29 cells assessed as apoptotic cells at 1 nM after 48 hrs by Annexin V-FITC staining-based flow cytometric analysis (reference value: 13 +/- 3%); type: functional
# HT-29 [2] = assay: Effect on hTERT gene expression in human HT-29 cells assessed as hTERT level at 1 nM after 48 hrs by RT-qPCR analysis; type: functional
# In short: (§1)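 HT-29 cells at 70–80% confluence were seeded at 1.5×10^5 per well and left 24 h, then treated 48 h, with DMSO as control. Total RNA was extracted and VEGF-A, c-Myc and hTERT were quantified by TaqMan qPCR, normalized to β-actin and to living cell number. Results are % expression versus control, at least three measurements.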
# HT-29 [3] = assay: Induction of apoptosis in human HT-29 cells assessed as viable cells at 1 nM after 48 hrs by Annexin V-FITC staining-based flow cytometric analysis (reference value: 82 +/- 1%); type: functional; conditions: HT-29, 48 h, read-out: Activity
# HT-29 [4] = assay: Effect on c-MYC protein expression in human HT-29 cells assessed as c-MYC level at 1 nM after 48 hrs by ELISA; type: functional
# In short: (§2)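 HT-29 cells (1.5×10^5 per well, 24 h pre-culture) were treated 48 h and washed in PBS. They were lysed in Tris pH 7.4 buffer with detergents, phosphatase inhibitors, PMSF and protease inhibitors. Lysates were adjusted to 200 µg/mL protein (Bradford) and total c-Myc or VEGFR-2 was measured by sandwich ELISA kit. Values are % of DMSO control, ≥3 measurements.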
# HT-29 [5] = assay: Induction of apoptosis in human HT-29 cells assessed as necrotic cells at 1 nM after 48 hrs by Annexin V-FITC staining-based flow cytometric analysis (reference value: 2 +/- 6%); type: functional
# MCF7 = assay: Antiproliferative activity against human MCF7 cells after 2 days by MTT assay; type: functional, cell-based; conditions: MCF7, 48 h
# In short: (§3)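 Cells (5×10^3 per well) in DMEM with 10% FBS, glucose, glutamine and antibiotics were exposed to serial dilutions (stocks in DMSO) for 2 days at 37 °C, 5% CO2. MTT was added for 3 h, formazan was dissolved in DMSO and absorbance read at 490 nm. Viability was taken as % of untreated cells. IC50 was read graphically from three independent experiments.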
# HeLa = assay: Antiproliferative activity against human HeLa cells after 2 days by MTT assay; type: functional, cell-based; conditions: 48 h; in short: as §3
# HT-29 [6] = assay: Effect on VEGFR2 protein expression in human HT-29 cells assessed as VEGFR2 level at 1 nM after 48 hrs by ELISA; type: functional; in short: as §2
# HT-29 [7] = assay: Effect on VEGF gene expression in human HT-29 cells assessed as VEGF level at 1 nM after 48 hrs by RT-qPCR analysis; type: functional; in short: as §1
# HEK293 = assay: Antiproliferative activity against human HEK293 cells after 2 days by MTT assay; type: cell-based; conditions: HEK293, 48 h; in short: as §3
# HT-29 [8] = assay: Effect on c-MYC gene expression in human HT-29 cells assessed as c-MYC level at 1 nM after 48 hrs by RT-qPCR analysis; type: functional; in short: as §1
# HT-29 [9] = assay: Antiproliferative activity against human HT-29 cells after 2 days by MTT assay; type: functional, cell-based; conditions: HT-29, 48 h; in short: as §3
# HT-29 [10] = assay: Effect on VEGF protein expression in human HT-29 cells assessed as secreted VEGF level in culture media at 1 nM after 48 hrs by ELISA
smiles,measurement,setting,value
COc1cc2c(c(OC)c1OC)-c1ccc(OC)c(=O)cc1[C@@H](NC(=O)Nc1ccc(-c3ccccc3)cc1)CC2,Activity,HT-29 [1],11%
same,Activity,HT-29 [2],60%
same,viability at 0.001 µM,HT-29 [3],86%
same,Activity,HT-29 [4],119%
same,Activity,HT-29 [5],3%
same,IC50,MCF7,1.5 nM
same,IC50,HeLa,12 nM
same,Activity,HT-29 [6],74%
same,Activity,HT-29 [7],72%
same,IC50,HEK293,1.7 nM
same,Activity,HT-29 [8],85%
same,IC50,HT-29 [9],1.2 nM
same,Activity,HT-29 [10],72%
